Test results as given in the M2OR odorant receptor database.

Legend:
Details in all cases: stereoisomer not certain
OR5K1 (Homo sapiens) = target: T1, OR5K1 (Homo sapiens) (UniProt Q8NHB7)
T1 sequence (whole entry): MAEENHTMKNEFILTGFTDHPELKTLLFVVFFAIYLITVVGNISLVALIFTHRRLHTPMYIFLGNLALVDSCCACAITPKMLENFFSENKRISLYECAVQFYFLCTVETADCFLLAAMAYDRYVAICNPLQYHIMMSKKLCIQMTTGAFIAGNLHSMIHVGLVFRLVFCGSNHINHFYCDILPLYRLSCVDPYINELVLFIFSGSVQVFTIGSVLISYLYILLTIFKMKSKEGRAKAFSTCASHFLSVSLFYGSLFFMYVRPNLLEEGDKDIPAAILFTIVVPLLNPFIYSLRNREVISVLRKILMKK
Outline: (§1)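 Each receptor–molecule pair is labelled responsive or non-responsive (inactive) according to whether the original authors judged the measured signal statistically different from baseline. The data were taken from the main text and supplementary material of published papers and checked for typos and inconsistencies. Assay methods differed by source, with transient luciferase assays in mammalian cell lines being common.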

OR5H1 (Homo sapiens) = OR5H1 (Homo sapiens) (UniProt A6NKK0)
Outline: as §1

OR5H1 F17L A30T H56Q = test system: OR5H1 F17L A30T H56Q
Outline: as §1

OR5H1 T181N = test system: OR5H1 T181N
Outline: as §1

OR5H14 (Homo sapiens) = OR5H14 (Homo sapiens) (UniProt A6NHG9)
Outline: as §1

OR5H15 (Homo sapiens) = OR5H15 (Homo sapiens) (UniProt A6NDH6)
Outline: as §1

OR5H1 = test system: OR5H1
Outline: as §1

OR5H2 = test system: OR5H2
Outline: as §1

OR5H6 (Homo sapiens) = OR5H6 (Homo sapiens) (UniProt Q8NGV6)
Outline: as §1

OR5I1 (Homo sapiens) = OR5I1 (Homo sapiens) (UniProt Q13606)
Outline: as §1

OR5J2 (Homo sapiens) = OR5J2 (Homo sapiens) (UniProt Q8NH18)
Outline: as §1

OR5K2 (Homo sapiens) = OR5K2 (Homo sapiens) (UniProt Q8NHB8)
Outline: as §1

OR5K2 L197M = test system: OR5K2 L197M
Outline: as §1

OR5K3 (Homo sapiens) = OR5K3 (Homo sapiens) (UniProt A6NET4)
Outline: as §1

OR5K4 (Homo sapiens) = OR5K4 (Homo sapiens) (UniProt A6NMS3)
Outline: as §1

OR5L1 (Homo sapiens) = OR5L1 (Homo sapiens) (UniProt Q8NGL2)
Outline: as §1

OR5L2 (Homo sapiens) = OR5L2 (Homo sapiens) (UniProt Q8NGL0)
Outline: as §1

OR5M1 (Homo sapiens) = OR5M1 (Homo sapiens) (UniProt Q8NGP8)
Outline: as §1

OR5G3 (Homo sapiens) = OR5G3 (Homo sapiens) (UniProt P0C626)
Outline: as §1

OR5H8 (Homo sapiens) = OR5H8 (Homo sapiens) (UniProt P0DN80)
Outline: as §1

Measured: odorant receptor agonist call;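 further: active if original authors judged signal statistically different from baseline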

Chain of OR5H2 (as listed by the source): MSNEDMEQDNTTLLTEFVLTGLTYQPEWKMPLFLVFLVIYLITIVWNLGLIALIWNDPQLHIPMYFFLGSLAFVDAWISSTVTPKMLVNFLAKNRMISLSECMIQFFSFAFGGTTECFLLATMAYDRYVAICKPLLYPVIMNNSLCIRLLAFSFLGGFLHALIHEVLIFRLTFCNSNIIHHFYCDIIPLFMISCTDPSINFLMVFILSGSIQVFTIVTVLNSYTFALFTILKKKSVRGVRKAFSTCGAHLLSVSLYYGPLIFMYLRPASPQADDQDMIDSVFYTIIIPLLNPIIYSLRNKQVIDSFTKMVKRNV
Chain of OR5K2 (Homo sapiens) (Q8NHB8 whole entry): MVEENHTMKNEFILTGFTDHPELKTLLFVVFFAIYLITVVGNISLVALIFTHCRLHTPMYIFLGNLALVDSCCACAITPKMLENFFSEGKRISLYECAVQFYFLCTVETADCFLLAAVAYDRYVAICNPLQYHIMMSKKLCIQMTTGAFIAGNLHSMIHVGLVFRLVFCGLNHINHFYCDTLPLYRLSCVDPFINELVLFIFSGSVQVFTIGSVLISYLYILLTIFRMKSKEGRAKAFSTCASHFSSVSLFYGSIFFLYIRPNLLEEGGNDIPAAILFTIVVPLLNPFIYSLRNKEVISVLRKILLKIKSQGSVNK
Chain of OR5H6 (Homo sapiens) (Q8NGV6 whole entry): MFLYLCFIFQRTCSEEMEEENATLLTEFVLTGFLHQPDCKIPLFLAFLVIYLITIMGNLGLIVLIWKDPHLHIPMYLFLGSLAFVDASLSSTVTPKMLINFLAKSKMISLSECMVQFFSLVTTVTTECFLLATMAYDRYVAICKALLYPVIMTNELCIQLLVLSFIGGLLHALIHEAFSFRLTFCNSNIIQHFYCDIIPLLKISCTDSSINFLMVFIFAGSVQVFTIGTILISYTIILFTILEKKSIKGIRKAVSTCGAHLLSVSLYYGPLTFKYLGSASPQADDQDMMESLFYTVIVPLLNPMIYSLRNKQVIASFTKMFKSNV
Chain of OR5J2 (Homo sapiens) (Q8NH18 whole entry): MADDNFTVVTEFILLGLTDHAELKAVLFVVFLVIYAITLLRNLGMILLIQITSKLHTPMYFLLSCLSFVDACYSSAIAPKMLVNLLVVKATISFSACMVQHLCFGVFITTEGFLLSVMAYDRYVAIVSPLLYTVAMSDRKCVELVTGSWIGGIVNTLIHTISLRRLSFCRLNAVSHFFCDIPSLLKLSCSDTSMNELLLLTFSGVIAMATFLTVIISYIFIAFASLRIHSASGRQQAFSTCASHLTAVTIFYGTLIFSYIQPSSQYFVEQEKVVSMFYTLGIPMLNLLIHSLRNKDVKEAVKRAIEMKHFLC
Chain of OR5H14 (Homo sapiens) (A6NHG9 whole entry): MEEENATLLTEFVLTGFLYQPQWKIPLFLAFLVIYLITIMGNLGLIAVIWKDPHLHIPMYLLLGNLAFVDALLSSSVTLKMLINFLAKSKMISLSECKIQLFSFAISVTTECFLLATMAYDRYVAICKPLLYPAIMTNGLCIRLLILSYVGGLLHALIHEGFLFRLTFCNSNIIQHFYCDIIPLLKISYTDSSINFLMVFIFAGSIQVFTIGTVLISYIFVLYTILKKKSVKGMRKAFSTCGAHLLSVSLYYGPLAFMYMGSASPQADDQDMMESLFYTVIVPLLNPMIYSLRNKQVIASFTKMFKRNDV
Chain of OR5L1 (Homo sapiens) (Q8NGL2 whole entry): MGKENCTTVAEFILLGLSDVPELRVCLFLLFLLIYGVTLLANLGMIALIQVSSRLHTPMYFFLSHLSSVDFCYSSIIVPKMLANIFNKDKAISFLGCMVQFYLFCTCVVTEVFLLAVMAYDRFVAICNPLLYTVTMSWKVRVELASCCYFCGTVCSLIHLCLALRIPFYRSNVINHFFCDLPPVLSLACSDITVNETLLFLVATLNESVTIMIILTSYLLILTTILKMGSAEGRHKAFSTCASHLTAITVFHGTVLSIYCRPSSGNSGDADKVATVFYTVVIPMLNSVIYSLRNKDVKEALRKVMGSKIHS
Chain of OR5K4 (Homo sapiens) (A6NMS3 whole entry): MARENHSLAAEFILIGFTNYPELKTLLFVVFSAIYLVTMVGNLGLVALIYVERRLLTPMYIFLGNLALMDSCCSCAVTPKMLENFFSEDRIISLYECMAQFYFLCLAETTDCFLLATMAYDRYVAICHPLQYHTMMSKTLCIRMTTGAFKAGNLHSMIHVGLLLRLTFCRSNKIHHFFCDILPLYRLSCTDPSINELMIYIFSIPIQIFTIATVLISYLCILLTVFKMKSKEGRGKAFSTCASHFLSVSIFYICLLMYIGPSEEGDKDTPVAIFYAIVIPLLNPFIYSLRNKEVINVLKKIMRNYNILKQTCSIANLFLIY
Chain of OR5M1 (Homo sapiens) (Q8NGP8 whole entry): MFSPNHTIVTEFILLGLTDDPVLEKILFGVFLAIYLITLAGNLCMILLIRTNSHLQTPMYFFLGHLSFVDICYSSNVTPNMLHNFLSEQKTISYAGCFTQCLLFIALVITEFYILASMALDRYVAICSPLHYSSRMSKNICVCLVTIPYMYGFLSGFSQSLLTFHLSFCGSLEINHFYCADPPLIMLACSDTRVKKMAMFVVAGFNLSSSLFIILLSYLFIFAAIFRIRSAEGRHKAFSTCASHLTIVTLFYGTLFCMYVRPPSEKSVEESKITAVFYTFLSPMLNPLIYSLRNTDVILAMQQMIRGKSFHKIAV
Chain of OR5H15 (Homo sapiens) (A6NDH6 whole entry): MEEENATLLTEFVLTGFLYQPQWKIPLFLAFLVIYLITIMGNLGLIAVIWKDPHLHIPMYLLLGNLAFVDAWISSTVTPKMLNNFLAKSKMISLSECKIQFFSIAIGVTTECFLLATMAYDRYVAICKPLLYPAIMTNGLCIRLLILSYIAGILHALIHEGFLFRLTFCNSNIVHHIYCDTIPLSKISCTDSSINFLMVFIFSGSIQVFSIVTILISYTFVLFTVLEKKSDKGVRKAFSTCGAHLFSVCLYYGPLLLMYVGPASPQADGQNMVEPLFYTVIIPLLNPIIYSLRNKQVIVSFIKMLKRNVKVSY
Chain of OR5I1 (Homo sapiens) (Q13606 whole entry): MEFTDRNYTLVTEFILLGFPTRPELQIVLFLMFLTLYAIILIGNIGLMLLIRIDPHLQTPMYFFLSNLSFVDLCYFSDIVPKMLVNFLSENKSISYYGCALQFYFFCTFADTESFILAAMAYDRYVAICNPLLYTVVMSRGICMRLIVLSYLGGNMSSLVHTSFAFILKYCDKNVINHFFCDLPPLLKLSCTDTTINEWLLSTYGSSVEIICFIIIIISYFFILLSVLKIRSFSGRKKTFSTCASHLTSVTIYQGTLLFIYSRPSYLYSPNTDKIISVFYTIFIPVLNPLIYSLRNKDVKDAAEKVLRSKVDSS
Chain of OR5K3 (Homo sapiens) (A6NET4 whole entry): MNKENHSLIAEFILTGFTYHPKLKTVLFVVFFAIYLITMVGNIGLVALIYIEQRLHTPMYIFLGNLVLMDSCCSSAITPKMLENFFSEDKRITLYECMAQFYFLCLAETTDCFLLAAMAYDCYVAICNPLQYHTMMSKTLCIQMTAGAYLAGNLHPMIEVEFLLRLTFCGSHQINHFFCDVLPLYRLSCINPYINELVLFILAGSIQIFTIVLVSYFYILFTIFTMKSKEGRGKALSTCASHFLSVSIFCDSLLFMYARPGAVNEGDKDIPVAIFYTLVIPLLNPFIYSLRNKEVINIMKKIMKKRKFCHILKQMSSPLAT
Chain of OR5K2 L197M (as listed by the source, stated change not applied): as the sequence (Q8NHB8 whole entry) above, with L197M counted along it
Chain of OR5H1 T181N (as listed by the source, stated change not applied): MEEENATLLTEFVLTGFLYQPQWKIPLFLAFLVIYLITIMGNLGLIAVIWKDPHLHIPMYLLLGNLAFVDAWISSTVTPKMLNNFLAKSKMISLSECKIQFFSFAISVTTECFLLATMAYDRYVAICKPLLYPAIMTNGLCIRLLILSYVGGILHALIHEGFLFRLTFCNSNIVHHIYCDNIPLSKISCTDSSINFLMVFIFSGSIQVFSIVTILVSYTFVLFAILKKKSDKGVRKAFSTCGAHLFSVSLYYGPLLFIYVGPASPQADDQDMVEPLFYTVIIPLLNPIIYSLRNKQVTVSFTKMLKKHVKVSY
Chain of OR5H8 (Homo sapiens) (P0DN80 whole entry): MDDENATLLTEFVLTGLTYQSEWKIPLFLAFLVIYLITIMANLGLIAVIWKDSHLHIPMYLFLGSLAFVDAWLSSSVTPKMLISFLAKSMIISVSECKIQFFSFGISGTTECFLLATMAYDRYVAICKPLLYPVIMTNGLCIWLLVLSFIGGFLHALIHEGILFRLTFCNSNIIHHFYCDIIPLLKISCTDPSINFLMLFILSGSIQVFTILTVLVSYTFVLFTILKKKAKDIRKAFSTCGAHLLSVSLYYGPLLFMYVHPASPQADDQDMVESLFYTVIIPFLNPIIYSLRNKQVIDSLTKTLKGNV
Chain of OR5L2 (Homo sapiens) (Q8NGL0 whole entry): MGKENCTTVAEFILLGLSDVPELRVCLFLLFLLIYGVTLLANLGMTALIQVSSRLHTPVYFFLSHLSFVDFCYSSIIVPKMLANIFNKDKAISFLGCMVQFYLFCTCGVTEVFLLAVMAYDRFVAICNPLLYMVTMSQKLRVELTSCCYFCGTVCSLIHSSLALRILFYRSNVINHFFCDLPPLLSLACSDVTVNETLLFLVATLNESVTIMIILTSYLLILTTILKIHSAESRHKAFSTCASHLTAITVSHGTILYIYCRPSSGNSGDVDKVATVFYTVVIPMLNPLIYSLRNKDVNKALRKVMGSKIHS

NCC(=O)c1ccccc1
inactive: OR5K1 (Homo sapiens)

COc1ccc(C=O)cc1
inactive: OR5K1 (Homo sapiens)

CCOC(=O)Cc1ccccc1
inactive: OR5K1 (Homo sapiens)

SCc1ccco1
inactive: OR5K1 (Homo sapiens)

C=CCOC(=O)Cc1ccccc1
not listed: OR5G3 (Homo sapiens) | OR5H8 (Homo sapiens)
inactive: all other assays above

Cc1ccccc1O
inactive: OR5K1 (Homo sapiens)

C=CCc1ccc(OC)cc1
inactive: OR5K1 (Homo sapiens)

CSSC
inactive: OR5K1 (Homo sapiens)

Cc1ccc(O)c(C)c1
inactive: OR5K1 (Homo sapiens)

Cc1c([N+](=O)[O-])c(C)c([N+](=O)[O-])c(C(C)(C)C)c1[N+](=O)[O-]
not listed: OR5K1 (Homo sapiens) | OR5H1 (Homo sapiens) | OR5H1 F17L A30T H56Q | OR5H1 T181N | OR5H1 | OR5K2 L197M | OR5L2 (Homo sapiens)
inactive: all other assays above

C=CCSSCC=C
inactive: OR5K1 (Homo sapiens)

O=Cc1ccc2c(c1)OCO2
inactive: OR5K1 (Homo sapiens)
